Measured values taken from PubChem BioAssay.
Inconclusive results are not listed.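 The calls were made as follows, unless noted: active = cell viability at or below a set limit in both duplicate runs, the limit being the all-compound median minus 4 SD (cut at about 23% in these data, passing the limit was not always enough); inconclusive = no clear call, values can overlap the other calls; inactive = the rest.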

What was measured:
[1] = S. cerevisiae growth inhibition in permissive medium (OD615), pilot counter-assay for S. cerevisiae lifespan shortening project, permissive growth control (AID 705;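 active = growth inhibition above 25% in both replicates, a cutoff set 3 SD above the mean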); settings: OD615, 24 h, at 10 µM, active compounds read high
Procedure, shortened: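 Material: engineered DeaD yeast; compound dosing: one dose 10 µM, DMSO 0.25% final; measure: yeast growth inhibition indicated by reduced 24 h OD615; detection: OD615 turbidity read; incubation: cells pre-grown 4 h, then 24 h compound exposure, 30 °C humidified; medium: permissive synthetic complete medium with raffinose and galactose carbon sources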

[2] = S. cerevisiae growth inhibition in restrictive medium, OD615, pilot screen, restrictive growth control, yeast lifespan reduction project (AID 706;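 active = growth inhibition above a set limit, 3 SD over mean compound inhibition, in both replicates, cut at about 43% in these data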;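 also: modified DeaD lifespan yeast strain shifted to restrictive glucose medium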); settings: OD615, 48 h, at 10 µM, active compounds read high
Procedure, shortened: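 material = engineered S. cerevisiae DeaD strain | medium = glucose-based CSMM-D restrictive medium | times = 4 h pre-incubation, 48 h exposure at 30 °C | technique = OD615 absorbance reading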

[3] = doxorubicin toxicity protection in MRP-1 cells – H69AR cells, CellTiter-Glo, duplicate, MRP-1 activator project, pilot screen (AID 807;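 active = viability increase at or above a cutoff of the median across tested compounds plus 3 SD, cut at about 8.5% in these data, passing the limit was not always enough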;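 also: compound pretreatment 18-22 h then 72 h combined with doxorubicin; 0% = doxorubicin alone and 100% = vehicle without doxorubicin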); settings: H69AR viability with doxorubicin, CellTiter-Glo luminescence; at 10 µM; active compounds read high
[4] = viability of HCT116 without oncogenic beta-catenin – human colon tumor cells, pilot screen (AID 823); settings: HCT116 beta-catenin knockout viability, CellTiter-Glo, 60 h; at 10 µM; active compounds read low;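 also: 0% = wells killed by 20 µM Hyamine and 100% = untreated DMSO cell wells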
[5] = viability of PTEN-null HCT116 cells – cell-based, HCT116 clonal line, CellTiter-Glo, pilot screen (AID 824;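 active = viability at or below 27.92% in each of two runs, the all-compound median minus 4 SD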;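 also: 0% = 20 µM Hyamine control and 100% = vehicle cell control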); settings: HCT116 PTEN-deleted viability, 60 h, at 10 µM, active compounds read low
[6] = RAM pathway blockade in budding yeast – dse1pr::URA3 reporter, 5-FOA selection, pilot screen (AID 869;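 active = inhibition over a set limit, the all-compound mean plus 3 SD, in both replicate runs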;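 also: 0% = DMSO wells with no growth and 100% = 10 µM 1-NA-PP1 with full growth; RAM network block rescues cells from 5-FOA so hits raise OD615 growth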); settings: S. cerevisiae dse1pr::URA3 5-FOA growth, OD615, 2 d; at 10 µM; active compounds read high; strain carries analog-sensitive mutant Cbk1 kinase
[7] = RAM signaling pathway blockade in yeast – S. cerevisiae, Pdr1DBD-CYC8 efflux-inhibited sensitized strain, primary screen (AID 1298;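 active = RAM network inhibition above 8.4% in each of two replicates, 3 SD over the compound average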;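 also: 0% = DMSO untreated cells without growth and 100% = 10 µM 1-NA-PP1 full growth; higher means more yeast growth rescued from 5-FOA killing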); settings: S. cerevisiae cbk1-as DSE1-URA3 strain, 5-FOA growth OD615, 2 d; at 50 µM; active compounds read high

CCCn1c(C(O)c2ccc(OCC)cc2)nc2ccccc21 (configuration not stated)
inactive: growth inhibition [1] -8.12% | growth inhibition [2] -1.57% | viability increase [3] -3.93% | viability [4] 94.9% | viability [5] 82.3% | inhibition [6] 1.36% | RAM network inhibition [7] -1.01%

Cc1nc2ccccn2c1C(=O)NC1CCCCC1
inactive: growth inhibition [1] 4.45% | growth inhibition [2] 1.56% | viability increase [3] -1.3% | viability [4] 101% | viability [5] 103% | inhibition [6] 1.17% | RAM network inhibition [7] -0.77%

CC(C)N(C(=O)CN(C#N)c1nc(N(C)C)nc(N(C)C)n1)c1ccccc1
inactive: growth inhibition [1] -16.1% | growth inhibition [2] -7.49% | viability increase [3] -2.51% | viability [4] 100% | viability [5] 106% | inhibition [6] 2.33% | RAM network inhibition [7] 4.46%

NC(=O)c1nc(C2CCCCC2)nc2c1[nH]c(=O)n2-c1ccc(F)cc1
inactive: growth inhibition [1] -13.1% | growth inhibition [2] -17.8% | viability increase [3] -3.71% | viability [4] 87.4% | viability [5] 86% | inhibition [6] 1.69% | RAM network inhibition [7] 5.24%

CCOC(=O)N1CCN(C(=O)CSc2nc3c([nH]c4ccccc43)c(=O)n2C)CC1
inactive: growth inhibition [1] 1.46% | growth inhibition [2] -8.89% | viability increase [3] -4.86% | viability [4] 91.1% | viability [5] 82.2% | inhibition [6] 2.34% | RAM network inhibition [7] 3.41%

CC(=O)N1CCC2(CC1)C(C#N)=C(N)Oc1n[nH]c(C)c12
inactive: growth inhibition [1] -6.98% | growth inhibition [2] 14.8% | viability increase [3] 0.18% | viability [4] 97.9% | viability [5] 98.2% | inhibition [6] 1.04% | RAM network inhibition [7] 6.55%

COc1cccc(N2CCN(C(=O)C3CCCN(S(=O)(=O)c4cnc[nH]4)C3)CC2)c1 (configuration not stated)
inactive: growth inhibition [1] 11.1% | growth inhibition [2] 8.66% | viability increase [3] 0.99% | viability [4] 97% | viability [5] 93% | inhibition [6] -0.27% | RAM network inhibition [7] -0.88%

CCc1ccccc1NC(=O)c1cc(C2CC2)on1
inactive: growth inhibition [1] -12.1% | growth inhibition [2] 6.47% | viability increase [3] -0.65% | viability [4] 93.2% | viability [5] 91.8% | inhibition [6] 0.045% | RAM network inhibition [7] 3.34%

Cc1ccc(-n2nnc3c(=O)n(Cc4ccccc4C)cnc32)cc1
inactive: growth inhibition [1] -4.99% | growth inhibition [2] -6.7% | viability increase [3] -0.53% | viability [4] 102% | viability [5] 100% | inhibition [6] 2.44% | RAM network inhibition [7] 4.84%

COc1ccc(NC(=O)Nc2cccc3cccnc23)cc1
inactive: growth inhibition [1] -3.3% | growth inhibition [2] -0.385% | viability increase [3] -4.59% | viability [4] 88.5% | viability [5] 78% | inhibition [6] -0.39% | RAM network inhibition [7] 0.21%

O=C(OCCNc1ncc(C(F)(F)F)cc1Cl)c1ccc(S(=O)(=O)N2CCOCC2)cc1
inactive: growth inhibition [1] -5% | growth inhibition [2] -18.4% | viability increase [3] -2.03% | viability [4] 88.8% | viability [5] 97.9% | inhibition [6] 1.17% | RAM network inhibition [7] 9.46%

Cc1ccc(OCCn2c(C)c(/C=N/n3cnnc3)c3ccccc32)cc1
inactive: growth inhibition [1] 8.46% | growth inhibition [2] 22.9% | viability increase [3] -6.55% | viability [4] 81.5% | viability [5] 76% | inhibition [6] 0.8% | RAM network inhibition [7] 1.89%

O=C1c2oc3ccccc3c(=O)c2C(c2cccc(O)c2)N1c1ccccn1 (configuration not stated)
inactive: growth inhibition [1] -7.62% | growth inhibition [2] -6.25% | viability increase [3] -0.37% | viability [4] 82.2% | viability [5] 79.6% | inhibition [6] 1.85% | RAM network inhibition [7] -0.1%

N#CC1=C2SCN(c3ccc(F)cc3)CN2C(=O)CC1c1cccc(F)c1 (configuration not stated)
inactive: growth inhibition [1] 4.17% | growth inhibition [2] 7.57% | viability increase [3] -2.71% | viability [4] 104% | viability [5] 96.7% | inhibition [6] 1.06% | RAM network inhibition [7] 7.08%

COc1ccc(-c2nnc(SCC(=O)NC(C)c3ccccc3)o2)cc1OC (configuration not stated)
inactive: growth inhibition [1] -1.92% | growth inhibition [2] -14.2% | viability increase [3] -1.24% | viability [4] 106% | viability [5] 96% | inhibition [6] 1.04% | RAM network inhibition [7] 1.77%

CCCCSc1nc(N)c(NC(=O)c2ccco2)c(=O)[nH]1
inactive: growth inhibition [1] -12.7% | growth inhibition [2] -14.2% | viability increase [3] -2% | viability [4] 101% | viability [5] 93.4% | inhibition [6] 1.58% | RAM network inhibition [7] 0.8%

O=C(CSc1nc2c(cnn2-c2ccc(F)cc2)c(=O)[nH]1)N1CCCc2ccccc21
inactive: growth inhibition [1] -2.67% | growth inhibition [2] -5.17% | viability increase [3] -3.32% | viability [4] 87.2% | viability [5] 83% | inhibition [6] 1.2% | RAM network inhibition [7] 4.44%

CC1CCN(S(=O)(=O)c2ccc3c(c2)oc(=O)n3CC(=O)NCc2ccc3c(c2)OCO3)CC1
inactive: growth inhibition [1] -1.64% | growth inhibition [2] -15.8% | viability increase [3] 4.02% | viability [4] 81.4% | viability [5] 76.7% | inhibition [6] 3.27% | RAM network inhibition [7] 2.06%

COc1ccc(C(C#N)Nc2ccccc2OC)cc1 (configuration not stated)
inactive: growth inhibition [1] -7.99% | growth inhibition [2] -12.7% | viability increase [3] -2.75% | viability [4] 80.9% | viability [5] 96% | inhibition [6] 0.35% | RAM network inhibition [7] 2.51%

Brc1cnc(N2CCCC2)nc1N1CCCCC1
inactive: growth inhibition [1] -5.12% | growth inhibition [2] 2.11% | viability increase [3] -2.63% | viability [4] 86.2% | viability [5] 84.4% | inhibition [6] 2.09% | RAM network inhibition [7] 0%

Cc1ccoc1C(=O)NCc1occc1C(=O)O
inactive: growth inhibition [1] -12.6% | growth inhibition [2] -16.8% | viability increase [3] -3.44% | viability [4] 96.2% | viability [5] 93.1% | inhibition [6] -0.575% | RAM network inhibition [7] 1.58%

Cc1c(C(=O)NCc2cccnc2)sc2nc(-c3ccccc3)cn12
inactive: growth inhibition [1] -4.69% | growth inhibition [2] 8.62% | viability increase [3] 0.16% | viability [4] 101% | viability [5] 89.5% | inhibition [6] 2.61% | RAM network inhibition [7] 7.67%

CCn1cc(C(=O)NCCCN2CC(C)CC(C)C2)c(=O)c2cc(S(=O)(=O)N(C)C)ccc21 (configuration not stated)
inactive: growth inhibition [1] -10.3% | growth inhibition [2] -19.1% | viability increase [3] -2.78% | viability [4] 96% | viability [5] 98.7% | inhibition [6] 0.88% | RAM network inhibition [7] -0.73%

Brc1ccc(-c2nnc3sc(CNC4CCCC4)cn23)cc1
inactive: growth inhibition [1] 0.69% | growth inhibition [2] 24.3% | viability increase [3] 0.19% | viability [4] 106% | viability [5] 107% | inhibition [6] 1.58% | RAM network inhibition [7] 2.6%

CCOC(=O)C1CCN(c2cc(=O)n(Cc3ccc(F)cc3)c(=O)[nH]2)CC1
inactive: growth inhibition [1] -11% | growth inhibition [2] -17.4% | viability increase [3] -0.81% | viability [4] 96.8% | viability [5] 88.5% | inhibition [6] 3.19% | RAM network inhibition [7] 5.11%

COc1ccc(C2C(C(N)=O)=C(C)Nc3nc(-c4ccccc4)nn32)cc1OC (configuration not stated)
inactive: growth inhibition [1] -4.7% | growth inhibition [2] -8.15% | viability increase [3] -1.13% | viability [4] 95.3% | viability [5] 95.2% | inhibition [6] 0.78% | RAM network inhibition [7] -0.68%

O=C(O)CN1C(=O)COc2cc(S(=O)(=O)N3CCCC3)ccc21
inactive: growth inhibition [1] 4.97% | growth inhibition [2] -0.475% | viability increase [3] 0.05% | viability [4] 94.8% | viability [5] 102% | inhibition [6] 0% | RAM network inhibition [7] 2.14%

CCOC(=O)C1CCCN(Cc2nc(N)nc(Nc3ccccc3OC)n2)C1 (configuration not stated)
inactive: growth inhibition [1] -0.44% | growth inhibition [2] -2.06% | viability increase [3] -3.66% | viability [4] 88.8% | viability [5] 83.4% | inhibition [6] 0.15% | RAM network inhibition [7] 0.43%

COc1ccc(N2C(=O)C3CCCN3C2c2cc(OC)c(OC)cc2OC)cc1 (configuration not stated)
inactive: growth inhibition [1] 8.35% | growth inhibition [2] 5.12% | viability increase [3] -3.74% | viability [4] 102% | viability [5] 90.4% | inhibition [6] 0.47% | RAM network inhibition [7] 7.38%

Cc1ccc2cc(CCNC(=O)C3CCCC3)c(=O)[nH]c2c1
inactive: growth inhibition [1] -7.07% | growth inhibition [2] -9.72% | viability increase [3] 1.09% | viability [4] 107% | viability [5] 98.2% | inhibition [6] 3.17% | RAM network inhibition [7] 4.58%

CCOC(=O)c1nn(-c2ccccc2)c(=O)c2c(N)scc12
inactive: growth inhibition [1] -4.99% | growth inhibition [2] -1.54% | viability increase [3] -3.93% | viability [4] 102% | viability [5] 107% | inhibition [6] 2.98% | RAM network inhibition [7] 4.03%

CSCCC(/C(O)=C(\C#N)c1nc2ccccc2[nH]1)N1C(=O)c2ccccc2C1=O (configuration not stated)
inactive: growth inhibition [1] -14.1% | growth inhibition [2] -11.8% | viability increase [3] 0% | viability [4] 89.8% | viability [5] 90.8% | inhibition [6] 2.82% | RAM network inhibition [7] 7.67%

COc1cc(C2C(C(=O)OC(C)C)=C(C)Nc3ncnn32)cc(OC)c1OC (configuration not stated)
inactive: growth inhibition [1] -8.66% | growth inhibition [2] -10.4% | viability increase [3] -3.15% | viability [4] 100% | viability [5] 96.8% | inhibition [6] 1.19% | RAM network inhibition [7] 1.44%

CCOC(=O)CSc1nc(N)nc(C)c1Br
inactive: growth inhibition [1] -0.46% | growth inhibition [2] -3.4% | viability increase [3] -2.62% | viability [4] 103% | viability [5] 104% | inhibition [6] 0.49% | RAM network inhibition [7] 0.51%

COc1ccc(NC(=O)CCS(=O)(=O)c2cccc3nonc23)c(OC)c1
inactive: growth inhibition [1] -4.67% | growth inhibition [2] -11.7% | viability increase [3] -2.54% | viability [4] 96.2% | viability [5] 93.8% | inhibition [6] 0.51% | RAM network inhibition [7] 2.06%

COc1cccc(C2CC(c3ccccc3OC)n3ncnc3N2)c1 (configuration not stated)
inactive: growth inhibition [1] -4.81% | growth inhibition [2] 8.07% | viability increase [3] -5.2% | viability [4] 90.1% | viability [5] 71.2% | inhibition [6] 0.455% | RAM network inhibition [7] -0.26%
